Yeast growth inh: growth inhibitors of yeast BB579 in restrictive medium, primary screen, yeast lifespan-shortening project, S. cerevisiae; 0.51% of 140,000 active; inhibition, % at 10 µM; OD615, 48 h;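 active means inhibition above a set limit, 3 SD over the mean compound inhibition, cut at about 44% in these data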
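Assay system – yeast BB579 (DeaD) · Dosing – single compound dose of 10 µM, 0.25% DMSO final · Detection – OD615 turbidity measurement · Buffer or medium – CSMM-D restrictive synthetic medium containing dextrose (glucose) · Benchmarks – positive control amphotericin B 10 µg/mL · Incubation – 48 h exposure, 30 °C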
RAM network inh: inhibitors of the yeast RAM network, primary screen, dse1pr::URA3 reporter, 5-FOA selection | S. cerevisiae dse1pr::URA3 reporter, 5-FOA growth OD615, 2 d; analog-sensitive cbk1-as2 kinase mutant strain | inhibition, % at 50 µM | 1.8% of 190,000 active | AID 868, 2007;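 active means inhibition above a set limit, 3 SD over mean compound inhibition, cut at about 8.4% in these data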;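 further: 0% = DMSO-only wells with no growth and 100% = 10 µM 1-NA-PP1 full growth; inhibition rescues growth on 5-FOA so higher OD means more RAM inhibition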
Yeast life ext: compounds extending yeast replicative lifespan, primary screen, S. cerevisiae, OD615. 0.68% of 130,000 active. S. cerevisiae growth with nicotinamide; deaD strain in restrictive glucose medium. inhibition of the nicotinamide effect, % at 10 µM;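 active means inhibition above a set limit, placed 3 SD over the median of all compounds, cut at about 26% in these data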;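 further: 0% = nicotinamide-treated wells and 100% = cells grown without nicotinamide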
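assay system = DeaD-strain S. cerevisiae | buffer or medium = restrictive glucose medium | reagent = 1.5 mM nicotinamide | compound = 10 µM single point, 0.25% DMSO | incubation = 48 h compound exposure at 30 °C, humidified | signal = OD615 measurement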
HMGR II inh: inhibitors of E. faecalis class II HMGR, primary screen, biochemical, Enterococcus faecalis | inhibition, % at 10 µM | 0.41% of 190,000 active | HMG-CoA reductase (Enterococcus faecalis, mvaE) | purified E. faecalis HMGR, NADPH absorbance 340 nm kinetic;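 active means inhibition above a set limit, the median over all tested compounds plus 3 SD, cut at about 9.5% in these data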;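 further: enzyme runs in reverse so mevalonate oxidation gives rising NADPH absorbance; 0% = complete reaction with DMSO and 100% = background rate lacking mevalonate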
Insulin prom inh: inhibitors of insulin promoter-driven GFP, primary screen, imaging, TRM-6 cells, eGFP reporter, cell count | inhibition, % at 2 µM | AID 1273, 2008 | 0.9% of 130,000 active | reporter expression induced with tamoxifen;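 active means inhibition above the mean plus 3 SD, with well images judged a real hit on visual review, cut at about 60% in these data, passing the limit was not always enough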
The depositor's hits bear a star; x = no result given. In the library only some 3.7% were active in any assay of this set; here they are far more common.

SMILES | Yeast growth inh | RAM network inh | Yeast life ext | HMGR II inh | Insulin prom inh
CC(NC(=O)/C(C#N)=C/c1ccc(Cl)c([N+](=O)[O-])c1)c1ccccc1 (stereo not given) | 46.3* | 4.5 | 5.4 | 0.9 | x
COCCCn1c(SCC(=O)Nc2nnc(C)s2)nnc1-c1ccoc1C | -6.9 | 1.4 | 59.6* | 1.4 | x
COc1ccccc1-n1c(=O)[nH]c2c(C(N)=O)nc(CC(C)C)nc21 | -45.7 | 2.5 | -3.2 | -0.4 | x
COc1ccc(C(=O)NNC(=O)CSc2nnc(-c3cccnc3)n2C)cc1 | x | 1.2 | x | -1.1 | x
Cc1ccc(C(=O)NNC(=O)C2CCN(c3nccc(C)n3)CC2)cc1 | -37.5 | 2.3 | -21.2 | 2.8 | 43.3
Cc1nn(-c2ccccc2)c(C)c1/C=N/Nc1nc2ccccc2[nH]1 | 1.4 | -0.4 | -2.2 | -7.7 | 83.9*
COc1ccccc1N(CC(O)CN(c1ccccc1)S(C)(=O)=O)S(=O)(=O)c1ccccc1 (stereo not given) | -34.9 | 0.7 | -18.0 | -14.7 | -2.7
CC(=O)c1cc2c(cc1N/C(=N/S(=O)(=O)c1ccccc1)c1ccc(Cl)cc1)OCO2 | -38.8 | 5.5 | 5.8 | 13.4* | 0.0
O=[N+]([O-])c1cccc(-c2nc(-c3cccs3)c(-c3cccs3)[nH]2)c1 | -30.7 | 5.0 | -5.5 | 0.6 | 23.3
CCn1nc(C)c(NC(=O)CSc2nnc(-c3ccco3)n2C)c1C | 0.0 | 0.2 | -4.9 | 0.8 | 81.2*
O=C(CSCc1ccccc1)N/N=C/c1cc2c(cc1Br)OCO2 | -26.9 | 7.9 | 6.4 | -0.9 | 0.0
CCOC(=O)c1sc(NC(=O)CSc2nc3c(c(=O)n2-c2ccc(C)cc2)SCC3)c(C(=O)OCC)c1C | -24.2 | 5.1 | 3.7 | -2.4 | -41.5
CC(C)C(=O)c1cn(CC(=O)N2CCCc3ccccc32)c2ccccc12 | -11.2 | 0.6 | -3.1 | -4.9 | -14.3
O=C(NCc1ccc(F)cc1)Nc1cccc(Cl)c1 | x | 1.9 | x | -2.9 | -25.0
Cc1cccc(OCCCCc2c(C)n[nH]c2C)c1C | 69.1* | -0.3 | -19.3 | 4.2 | 0.0
CN(Cc1nc(-c2ccncc2)no1)S(=O)(=O)c1ccccc1 | -23.9 | -0.8 | -6.7 | -0.1 | -23.6
COCC(C)n1c(C)cc(C(=O)Cn2c(=O)oc3ccccc32)c1C (stereo not given) | -62.1 | 0.4 | 4.1 | 1.6 | 78.6*
COc1ccc(-n2c(COc3ccc(Cl)cc3)nnc2SCc2ccc(C#N)cc2)cc1 | -1.8 | 8.2 | 8.7 | -8.7 | -5.7
CN(C)CCNC(=S)Nc1ccc(F)c(F)c1F | x | 0.0 | x | -4.3 | 47.4
CCC(=O)Nc1cccc(-c2csc(-c3ccccc3)n2)c1 | -7.2 | 3.0 | -7.2 | -2.6 | 0.0
Fc1ccc(-n2nnc(-c3ccnc4ccccc34)n2)cc1 | x | 2.3 | x | 2.7 | x
Cc1ccc(-c2nnc(N)s2)cc1 | -4.5 | 0.8 | -9.1 | -0.2 | 7.1
CCCCn1c(=O)[nH]c(=O)c2c(C(=O)OCC)cc(-c3ccc(OC(F)F)cc3)nc21 | x | 2.5 | x | 0.0 | 17.6
COc1n[nH]c(C(=O)NCc2ccccc2)c1[N+](=O)[O-] | x | 0.6 | x | 12.1* | 11.1
COC(=O)CCC(=O)c1oc2ccccc2c1NC(=O)CCCN1C(=O)c2ccccc2C1=O | -40.5 | 8.9* | 25.7 | 3.9 | 37.5
SMILES | Yeast growth inh | RAM network inh | Yeast life ext | HMGR II inh | Insulin prom inh
O=C(O)c1cc2ccc3ccccc3c2oc1=O | 64.5* | -1.6 | x | 1.4 | 5.0
O=C(COc1ccc(-c2ccccc2)cc1)N1CCN(C(=O)c2cccs2)CC1 | x | 2.4 | x | -3.8 | 25.9
COC(=O)c1cscc1NC(C)=O | -44.4 | 3.9 | -9.5 | -1.8 | 75.0*
CCOC(=O)C1(CCc2ccccc2)CCN(C(=O)c2cnc(C)cn2)CC1 | x | 1.5 | x | 0.1 | x
CCOC(=O)N1CCN(C(=O)CSCc2ccc(C)cc2)CC1 | -31.5 | 1.9 | -1.3 | 0.0 | 46.7
COc1ccc(-c2nnc(N)s2)cc1 | -4.9 | 2.8 | -9.5 | -1.9 | 75.0*
Cc1csc(C(=O)O)c1NC(=O)c1cccc([N+](=O)[O-])c1 | x | 0.1 | x | 4.8 | x
O=C(O)c1nn(CCOc2cccc(Cl)c2)c(=O)c2ccccc12 | x | 8.8* | x | -0.5 | x
Oc1c(CN2CCN(c3ccccn3)CC2)cc(Cl)c2cccnc12 | 59.3* | -1.2 | -3.4 | -0.7 | -44.4
CCOC(=O)N1CCN(S(=O)(=O)c2ccc(F)c(C(=O)Nc3cccc(C)c3C)c2)CC1 | -52.2 | 5.2 | 45.2* | 0.5 | x
Fc1ccc(N/N=C2/CC(c3ccccc3)Oc3ccccc32)c(F)c1 (stereo not given) | 86.2* | 2.8 | -7.0 | 2.8 | -16.2
CC1(C)CC(=O)c2sc(NS(C)(=O)=O)nc2C1 | -6.8 | 3.4 | 96.9* | 2.3 | -31.4
CCN1CN(Cc2ccco2)CNC1=S | -12.1 | 0.9 | 4.0 | -5.0 | 45.2
CC(=O)NC(=S)Nc1ccc(NC(=O)COc2ccc(C(C)C)cc2)cc1 | -20.0 | 3.3 | 2.6 | -2.6 | 75.0*
O=C(CSc1nnc(NC(=O)Cc2ccccc2)s1)NCc1ccco1 | x | 3.9 | x | -1.9 | 5.3
Cc1cc2c3c(ccc(C)c3n1)N=CN2c1ccccc1 | 23.8 | 2.0 | -4.7 | 1.2 | 80.8*
O=C(c1cc2c(ccc3ccccc32)oc1=O)N1CCCC1 | -24.5 | 0.2 | -1.5 | 1.9 | 28.6
C=CCN1C(=O)/C(=C\c2ccc(Cl)cc2)N=C1SCC(=O)NC1CCCCC1 | -33.9 | 1.2 | -0.5 | -1.9 | 5.4
CC#CC(=O)N1CCC(CO)(CCc2ccccc2)CC1 | x | 1.5 | x | -6.7 | x
CCc1nnc(NC(=O)Cc2cc(OC)c(OC)c(OC)c2)s1 | x | -0.7 | x | -1.5 | 44.4
CCOc1ccc(C2NC(=O)C(C#N)=C(S)N2c2ccc(OC)cc2)cc1OC (stereo not given) | -13.5 | 0.7 | -6.8 | -4.9 | 80.0*
O=C(Nc1ccccc1N1CCCCC1)c1ccc(-c2cccc(Cl)c2)o1 | -24.4 | 9.5* | 0.2 | -7.9 | 6.2
Cc1ccc(/C=C/C(=O)C2C(=O)c3ccccc3C2=O)cc1 | -20.0 | 3.5 | 42.3* | -1.8 | x
Cc1ccc(-n2cc(CN(C)CCc3cn[nH]c3)c(-c3cccc(C)c3)n2)cc1 | x | 0.4 | x | 0.0 | x
Cc1ccc(S(=O)(=O)N2CCCCCC2)cc1[N+](=O)[O-] | -51.4 | 1.2 | 7.7 | -1.3 | 20.0
SMILES | Yeast growth inh | RAM network inh | Yeast life ext | HMGR II inh | Insulin prom inh
CC(C)(C)Cc1nnc(NS(=O)(=O)c2ccccc2)s1 | x | 0.0 | x | 14.2* | x
O=C(Nc1ccc(N2CCOCC2)cc1)C1CC(O)CN1S(=O)(=O)c1ccc(Cl)cc1 (stereo not given) | x | 0.0 | x | 1.0 | x
O=C(CCC(=O)c1cccs1)c1cccs1 | -12.5 | 0.6 | x | 0.3 | 81.2*
CCc1sc(N(C(=O)Cc2ccccc2)c2cccc(F)c2)nc1-c1ccc(C)cc1 | -28.7 | 8.9* | -9.0 | -2.6 | 12.0
COc1cc(S(=O)(=O)N(Cc2ccc(C)cc2)Cc2ccco2)ccc1-n1cnnn1 | -46.7 | 9.0* | -4.9 | 2.8 | -6.2
O=C(Nc1cccc(N=Cc2cc(Br)cc(Br)c2O)c1)c1ccco1 | 99.9* | -1.2 | -10.1 | -5.5 | x
